Test results from ChEMBL document CHEMBL1275419, “The thymidine-dependent small-colony-variant phenotype is associated with hypermutability and antibiotic resistance in clinical Staphylococcus aureus isolates” (Antimicrob Agents Chemother, 2008).
Calls of active or inactive are those of the source. The rule behind the calls is not given here.

Assays:
Type in all cases: functional, organism-based
[1] = system: Staphylococcus aureus; experiment: Antibacterial activity against normal-colony variant Staphylococcus aureus derived from cystic fibrosis patient assessed as resistant isolates at 37 degC after 24 hrs by disk diffusion method
Summary of the method: (§1)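 Disk diffusion per CLSI guidelines (fosfomycin per French CA-SFM guidelines). NCV isolates tested on plain Mueller-Hinton agar and incubated 24 h at 37°C. Isolates scored susceptible or resistant per agent.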

[2] = system: Staphylococcus aureus; experiment: Antibacterial activity against normal-colony variant Staphylococcus aureus derived from non cystic fibrosis patient assessed as resistant isolates at 37 degC after 24 hrs by disk diffusion method; summary of the method: as §1
[3] = system: Staphylococcus aureus; experiment: Antibacterial activity against thymidine-dependent small-colony variant Staphylococcus aureus derived from cystic fibrosis patient assessed as resistant isolates at 37 degC after 24 hrs by disk diffusion method
Summary of the method: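 Disk diffusion per CLSI guidelines (fosfomycin per French CA-SFM guidelines). Thymidine-dependent SCVs cannot grow without thymidine, so they were tested on Mueller-Hinton agar with 5% defibrinated sheep blood and incubated 24 h at 37°C. Isolates scored susceptible or resistant per agent.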

Molecule	Activity [1]	Activity [2]	Activity [3]
C[C@@H]1O[C@@H]1P(=O)(O)O	Active	Active	inactive
GENTAMICIN	Active	Active	inactive
CO[C@H]1/C=C/O[C@@]2(C)Oc3c(C)c(O)c4c(O)c(c(/C=N/N5CCN(C)CC5)c(O)c4c3C2=O)NC(=O)/C(C)=C\C=C\[C@H](C)[C@H](O)[C@@H](C)[C@@H](O)[C@@H](C)[C@H](OC(C)=O)[C@@H]1C	Active	Active	inactive
CC[C@H]1OC(=O)[C@H](C)[C@@H](O[C@H]2C[C@@](C)(OC)[C@@H](O)[C@H](C)O2)[C@H](C)[C@@H](O[C@@H]2O[C@H](C)C[C@H](N(C)C)[C@H]2O)[C@](C)(O)C[C@@H](C)C(=O)[C@H](C)[C@@H](O)[C@]1(C)O	Active	Active	inactive
O=C(O)c1cn(C2CC2)c2cc(N3CCNCC3)c(F)cc2c1=O	Active	Active	inactive
